Results reported in ChEMBL document CHEMBL1144837, “Antimitotic and antiproliferative activities of chalcones: forward structure-activity relationship” (J Med Chem, 2008).

How the values were obtained:
K562 [1] = test: Cell cycle arrest in human K562 cells assessed as accumulation at G2/M phase at 10 uM after 24 hrs by flow cytometry; type: functional
Procedure, shortened: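 K562 cells exposed 24 h at 10 µM, then stained with propidium iodide at 4 °C overnight and analysed by flow cytometry. After doublets and aggregates were excluded on an FL2-area/FL2-width plot, cells were assigned to G0/G1, S and G2/M, and the G2/M fraction was scored.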

[2] = Cytotoxicity against human HNO150 cells after 24 hrs by MTT assay; type: functional, cell-based; conditions: HNO150, 24 h
Procedure, shortened: (§1)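 MTT viability assay: exponentially growing cells were seeded at 3 × 10^3 cells/well and held 24 h before drug addition. Formazan was dissolved in isopropanol and read by absorbance relative to untreated wells. IC50 is the concentration giving 50% growth loss against a control-cell standard curve after 24 h incubation. Run in triplicate, at least three separate experiments.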

RL = test: Cytotoxicity against human RL cells after 24 hrs by MTT assay; type: functional, cell-based; procedure, shortened: as §1
HCT-116 = test: Cytotoxicity against human HCT116 cells after 24 hrs by MTT assay; type: functional, cell-based; conditions: HCT-116, 24 h; procedure, shortened: as §1
SW48 = test: Cytotoxicity against human SW48 cells after 24 hrs by MTT assay; type: functional, cell-based; conditions: SW48, 24 h; procedure, shortened: as §1
N2a = test: Cytotoxicity against mouse N2A cells after 24 hrs by MTT assay; type: functional, cell-based; procedure, shortened: as §1
K562 [3] = test: Cytotoxicity against human K562 cells after 24 hrs by MTT assay; type: functional, cell-based; conditions: K562, 24 h; procedure, shortened: as §1
CCRF-CEM = test: Cytotoxicity against human CEM cells after 24 hrs by MTT assay; type: functional, cell-based; procedure, shortened: as §1
NIH3T3 = test: Cytotoxicity against mouse NIH3T3 cells after 24 hrs by MTT assay; type: functional, cell-based; conditions: NIH3T3, 24 h; procedure, shortened: as §1
L1210 = test: Cytotoxicity against mouse L1210 cells after 24 hrs by MTT assay; type: functional, cell-based; conditions: L1210, 24 h; procedure, shortened: as §1
MCF7 = test: Cytotoxicity against human MCF7 cells after 24 hrs by MTT assay; type: functional, cell-based; conditions: MCF7, 24 h; procedure, shortened: as §1
[4] = Cytotoxicity against human Messa cells after 24 hrs by MTT assay; type: functional, cell-based; conditions: MES-SA; procedure, shortened: as §1

COc1cccc(OC)c1C(=O)/C=C/c1ccccc1
Activity (K562 [1]): 45%

COc1ccc(C(=O)/C=C/c2ccccc2Cl)c(O)c1
Activity (K562 [1]): 67%

COc1cc(OC)c(C(=O)/C=C/c2c(OC)cccc2OC)c(OC)c1
Activity (K562 [1]): 64%

CCOc1cc(OCC)c(/C=C/C(=O)c2c(OC)cccc2OC)c(OCC)c1
Activity (K562 [1]): 12%

COc1cccc(OC)c1C(=O)/C=C/c1ccccc1F
Activity (K562 [1]): 38%

COc1cc(/C=C/C(=O)c2ccc(OC)cc2O)cc(OC)c1
Activity (K562 [1]): 40%

COc1ccc(C(=O)/C=C/c2cccc(F)c2)c(OC)c1
Activity (K562 [1]): 32%

COc1ccc(C(=O)/C=C/c2c(OC)cccc2OC)c(O)c1
Activity (K562 [1]): 18%

O=C(/C=C/c1c(Cl)cccc1Cl)c1ccccc1
Activity (K562 [1]): 28%

COc1ccc(C(=O)/C=C/c2cc(OC)c(OC)c(OC)c2)c(O)c1
Activity (K562 [1]): 20%

COc1cc(O)c(C(=O)/C=C/c2ccccc2)c(OC)c1 [FLAVOKAWAIN B]
Activity (K562 [1]): 28%

COc1ccc(C(=O)/C=C/c2c(OC)cc(OC)cc2OC)c(O)c1
Activity (K562 [1]): 19%

COc1cccc(/C=C/C(=O)c2c(OC)cccc2OC)c1
Activity (K562 [1]): 29%

COc1ccc(C(=O)/C=C/c2cc(OC)ccc2OC)c(O)c1
Activity (K562 [1]): 32%

COc1ccc(/C=C/C(=O)c2c(OC)cc(OC)cc2OC)c(OC)c1
Activity (K562 [1]): 15%

COc1cccc(OC)c1C(=O)/C=C/c1c(Cl)cccc1Cl
Activity (K562 [1]): 39%

CCOc1ccc(/C=C/C(=O)c2c(OCC)cccc2OCC)c(OCC)c1
Activity (K562 [1]): 11%

COc1ccc(C(=O)/C=C/c2ccc(OC)cc2OC)c(O)c1
Activity (K562 [1]): 18%

COc1cccc(OC)c1/C=C/C(=O)c1c(OC)cccc1OC
IC50 [2]: 62 µM
IC50 (RL): 40 µM
Activity (K562 [1]): 78%
IC50 (HCT-116): 9 µM
IC50 (SW48): 10 µM
IC50 (N2a): 55 µM
IC50 (K562 [3]): 80 µM
IC50 (CCRF-CEM): 6 µM
IC50 (NIH3T3): 60 µM
IC50 (L1210): 34 µM
IC50 (MCF7): 75 µM
IC50 [4]: 10 µM

COc1cccc(OC)c1C(=O)/C=C/c1c(C)cc(C)cc1C
Activity (K562 [1]): 23%

COc1ccc(C(=O)/C=C/c2cccc(F)c2)c(O)c1
Activity (K562 [1]): 40%

COc1ccc(C(=O)/C=C/c2c(Cl)cccc2OC)c(O)c1
Activity (K562 [1]): 45%

COc1cc(O)c(C(=O)/C=C/c2c(Cl)cccc2Cl)c(OC)c1
Activity (K562 [1]): 26%

COc1cc(OC)c(/C=C/C(=O)c2ccc(Cl)c(Cl)c2)c(OC)c1
Activity (K562 [1]): 30%

COc1cc(O)c(C(=O)/C=C/c2ccccc2OC)c(OC)c1
Activity (K562 [1]): 41%

COc1cccc(OC)c1/C=C/C(=O)c1ccccc1
Activity (K562 [1]): 34%

COc1ccc(/C=C/C(=O)c2c(OC)cccc2OC)c(OC)c1
Activity (K562 [1]): 22%

CCOc1cc(OCC)c(/C=C/C(=O)c2c(OCC)cc(OCC)cc2OCC)c(OCC)c1
Activity (K562 [1]): 18%

COc1cc(OC)c(/C=C/C(=O)c2c(OC)cc(OC)cc2OC)c(OC)c1
IC50 [2]: 10 µM
IC50 (RL): 0.9 µM
Activity (K562 [1]): 86%
IC50 (HCT-116): 1 µM
IC50 (SW48): 0.8 µM
IC50 (N2a): 4 µM
IC50 (K562 [3]): 50 µM
IC50 (CCRF-CEM): 1.9 µM
IC50 (NIH3T3): 30 µM
IC50 (L1210): 8.5 µM
IC50 (MCF7): 52 µM
IC50 [4]: 2.2 µM

COc1cc(OC)c(/C=C/C(=O)c2c(OC)cccc2OC)c(OC)c1
IC50 [2]: 1.3 µM
IC50 (RL): 0.8 µM
Activity (K562 [1]): 84%
IC50 (HCT-116): 0.45 µM
IC50 (SW48): 0.25 µM
IC50 (N2a): 2.2 µM
IC50 (K562 [3]): 50 µM
IC50 (CCRF-CEM): 0.65 µM
IC50 (NIH3T3): 30 µM
IC50 (L1210): 7 µM
IC50 (MCF7): 60 µM
IC50 [4]: 1 µM

COc1cc(O)c(C(=O)/C=C/c2ccccc2Cl)c(OC)c1
Activity (K562 [1]): 43%

COc1ccc(C(=O)/C=C/c2cc(OC)c(OC)cc2OC)c(O)c1
Activity (K562 [1]): 15%

COc1cccc(/C=C/C(=O)c2c(O)cc(OC)cc2OC)c1
Activity (K562 [1]): 52%

COc1cc(/C=C/C(=O)c2c(O)cc(OC)cc2OC)cc(OC)c1
Activity (K562 [1]): 11%

COc1ccc(/C=C/C(=O)c2ccc(OC)cc2OC)c(OC)c1
Activity (K562 [1]): 25%

CCOc1cccc(OCC)c1C(=O)/C=C/c1c(OC)cccc1OC
Activity (K562 [1]): 14%

CCOc1cccc(OCC)c1C(=O)/C=C/c1c(OC)cc(OC)cc1OC
Activity (K562 [1]): 10%

COc1cc(OC)c(/C=C/C(=O)c2c(OC)cc(N)cc2OC)c(OC)c1
Activity (K562 [1]): 74%

COc1ccc(C(=O)/C=C/c2ccc(Cl)cc2)c(O)c1
Activity (K562 [1]): 10%

COc1ccc(C(=O)/C=C/c2ccccc2Cl)c(OC)c1
Activity (K562 [1]): 42%

COc1cccc(OC)c1C(=O)/C=C/c1cccc(Cl)c1
Activity (K562 [1]): 19%

COc1cc(OC)c(OC)cc1/C=C/C(=O)c1c(OC)cccc1OC
Activity (K562 [1]): 49%

CC[C@]1(O)C[C@H]2CN(CCc3c([nH]c4ccccc34)[C@@](C(=O)OC)(c3cc4c(cc3OC)N(C=O)[C@H]3[C@@](O)(C(=O)OC)[C@H](OC(C)=O)[C@]5(CC)C=CCN6CC[C@]43[C@@H]65)C2)C1 [VINCRISTINE]
Activity (K562 [1]): 72%

COc1cc(O)c(C(=O)/C=C/c2ccc3c(c2)OCO3)c(OC)c1
Activity (K562 [1]): 13%

COc1cc(/C=C/C(=O)c2c(OC)cccc2OC)cc(OC)c1OC
Activity (K562 [1]): 25%

COc1cc(O)c(C(=O)/C=C/c2cccc(F)c2)c(OC)c1
Activity (K562 [1]): 48%

COc1ccc(C(=O)/C=C/c2ccc(OC)c(OC)c2)c(O)c1
Activity (K562 [1]): 18%

COc1ccc(C(=O)/C=C/c2ccc(OC)c(OC)c2OC)c(O)c1
Activity (K562 [1]): 20%

COc1ccc(C(=O)/C=C/c2c(OC)cc(OC)cc2OC)c(OC)c1 (stereo in doubt; 52)
Activity (K562 [1]): 72%

COc1cccc(OC)c1C(=O)/C=C/c1ccccc1Cl
Activity (K562 [1]): 23%

COc1cccc(/C=C/C(=O)c2ccc(OC)cc2O)c1
Activity (K562 [1]): 26%

COc1ccc(C(=O)/C=C/c2c(F)cccc2Cl)c(O)c1
Activity (K562 [1]): 19%

COc1cc(O)c(C(=O)/C=C/c2c(OC)cccc2OC)c(OC)c1
Activity (K562 [1]): 12%

COc1ccc(/C=C/C(=O)c2c(OC)cccc2OC)c(OC)c1OC
Activity (K562 [1]): 19%

COc1ccc(C(=O)/C=C/c2cccc(OC)c2OC)c(O)c1
Activity (K562 [1]): 22%

COc1ccc(C(=O)/C=C/c2c(OC)cc(OC)cc2OC)c(OC)c1 (stereo in doubt; 3)
Activity (K562 [1]): 86%

COc1ccccc1/C=C/C(=O)c1c(OC)cccc1OC
Activity (K562 [1]): 18%

COc1cccc(OC)c1C(=O)/C=C/c1cccc(F)c1
Activity (K562 [1]): 27%

COc1cccc(OC)c1C(=O)/C=C/c1c(OC)c(F)c(OC)c(F)c1OC
Activity (K562 [1]): 46%

COc1cccc(OC)c1C(=O)/C=C/c1ccc(C(F)(F)F)cc1
Activity (K562 [1]): 23%
